Assay results from ChEMBL document CHEMBL3091321, “Design, synthesis and cytotoxicity of novel 3'-N-alkoxycarbonyl docetaxel analogs” (Bioorg Med Chem Lett, 2013).

Columns and labels:
A549 [1] = assay: Cytotoxicity against human A549 cells after 48 hrs by MTT assay; assay type: functional, cell-based; conditions: A549, 48 h
Summary of the method: (§1)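 Cells were exposed to drug for 48 h at seven ten-fold dilutions down to 0.1 nM. MTT in RPMI-1640 was then added for a further 4 h at 37 °C. Formazan was dissolved in DMSO and absorbance read at 570 nm after 5 min. Each run was done in triplicate. IC₅₀ is given as mean ± SD of three independent experiments.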

SK-OV-3 = assay: Cytotoxicity against human SKOV3 cells after 48 hrs by MTT assay; assay type: functional, cell-based; conditions: SK-OV-3, 48 h; summary of the method: as §1
A549 [2] = assay: Ratio of taxol IC50 to compound IC50 for human A549 cells; assay type: functional
A549 [3] = assay: Ratio of docetaxel IC50 to compound IC50 for human A549 cells; assay type: functional

Structure (SMILES): CC(=O)O[C@@]12CO[C@@H]1C[C@H](O)[C@@]1(C)C(=O)[C@H](O)C3=C(C)[C@@H](OC(=O)[C@H](O)[C@@H](NC(=O)O[C@H](C)C(C)C)c4ccccc4)C[C@@](O)([C@@H](OC(=O)c4ccccc4)[C@H]21)C3(C)C
- IC50 (A549 [1]): 0.035 µM
- IC50 (SK-OV-3): 0.013 µM

Structure (SMILES): CC(=O)O[C@@]12CO[C@@H]1C[C@H](O)[C@@]1(C)C(=O)[C@H](O)C3=C(C)[C@@H](OC(=O)[C@H](O)[C@@H](NC(=O)O[C@@H](C)C(C)C)c4ccccc4)C[C@@](O)([C@@H](OC(=O)c4ccccc4)[C@H]21)C3(C)C
- IC50 (A549 [1]): 0.06 µM
- IC50 (SK-OV-3): 0.017 µM

Structure (SMILES): CC[C@@H](C)OC(=O)N[C@@H](c1ccccc1)[C@@H](O)C(=O)O[C@H]1C[C@@]2(O)[C@@H](OC(=O)c3ccccc3)[C@@H]3[C@]4(OC(C)=O)CO[C@@H]4C[C@H](O)[C@@]3(C)C(=O)[C@H](O)C(=C1C)C2(C)C
- IC50 (A549 [1]): 0.018 µM
- IC50 (SK-OV-3): 0.013 µM

Structure (SMILES): CC[C@H](C)OC(=O)N[C@@H](c1ccccc1)[C@@H](O)C(=O)O[C@H]1C[C@@]2(O)[C@@H](OC(=O)c3ccccc3)[C@@H]3[C@]4(OC(C)=O)CO[C@@H]4C[C@H](O)[C@@]3(C)C(=O)[C@H](O)C(=C1C)C2(C)C
- IC50 (A549 [1]): 0.04 µM
- IC50 (SK-OV-3): 0.027 µM

Structure (SMILES): CCC(C)(C)OC(=O)N[C@@H](c1ccccc1)[C@@H](O)C(=O)O[C@H]1C[C@@]2(O)[C@@H](OC(=O)c3ccccc3)[C@@H]3[C@]4(OC(C)=O)CO[C@@H]4C[C@H](O)[C@@]3(C)C(=O)[C@H](O)C(=C1C)C2(C)C
- IC50 (A549 [1]): 0.013 µM
- IC50 (SK-OV-3): 0.0059 µM
- Ratio IC50 (A549 [2]): >65
- Ratio IC50 (A549 [3]): >65

Structure (SMILES): CCCC(C)(C)OC(=O)N[C@@H](c1ccccc1)[C@@H](O)C(=O)O[C@H]1C[C@@]2(O)[C@@H](OC(=O)c3ccccc3)[C@@H]3[C@]4(OC(C)=O)CO[C@@H]4C[C@H](O)[C@@]3(C)C(=O)[C@H](O)C(=C1C)C2(C)C
- IC50 (A549 [1]): 0.01 µM
- IC50 (SK-OV-3): 0.0029 µM
- Ratio IC50 (A549 [2]): >65
- Ratio IC50 (A549 [3]): >65

Structure (SMILES): CC(=O)O[C@@]12CO[C@@H]1C[C@H](O)[C@@]1(C)C(=O)[C@H](O)C3=C(C)[C@@H](OC(=O)[C@H](O)[C@@H](NC(=O)OC(C)(C)C(C)C)c4ccccc4)C[C@@](O)([C@@H](OC(=O)c4ccccc4)[C@H]21)C3(C)C
- IC50 (A549 [1]): 0.012 µM
- IC50 (SK-OV-3): 0.0027 µM
- Ratio IC50 (A549 [2]): >65
- Ratio IC50 (A549 [3]): >65

Structure (SMILES): CC(=O)O[C@@]12CO[C@@H]1C[C@H](O)[C@@]1(C)C(=O)[C@H](O)C3=C(C)[C@@H](OC(=O)[C@H](O)[C@@H](NC(=O)OC(C)(C)CF)c4ccccc4)C[C@@](O)([C@@H](OC(=O)c4ccccc4)[C@H]21)C3(C)C
- IC50 (A549 [1]): 0.14 µM

Structure (SMILES): CC(=O)O[C@@]12CO[C@@H]1C[C@H](O)[C@@]1(C)C(=O)[C@H](O)C3=C(C)[C@@H](OC(=O)[C@H](O)[C@@H](NC(=O)OC(C)C(C)C)c4ccccc4)C[C@@](O)([C@@H](OC(=O)c4ccccc4)[C@H]21)C3(C)C (mixture of isomers)
- IC50 (A549 [1]): 0.047 µM
- IC50 (SK-OV-3): 0.016 µM

Structure (SMILES): CCC(C)OC(=O)N[C@@H](c1ccccc1)[C@@H](O)C(=O)O[C@H]1C[C@@]2(O)[C@@H](OC(=O)c3ccccc3)[C@@H]3[C@]4(OC(C)=O)CO[C@@H]4C[C@H](O)[C@@]3(C)C(=O)[C@H](O)C(=C1C)C2(C)C (mixture of isomers)
- IC50 (A549 [1]): 0.03 µM
- IC50 (SK-OV-3): 0.022 µM

Structure (SMILES): CC(=O)O[C@@]12CO[C@@H]1C[C@H](O)[C@@]1(C)C(=O)[C@H](O)C3=C(C)[C@@H](OC(=O)[C@H](O)[C@@H](NC(=O)OC(C)(C)C)c4ccccc4)C[C@@](O)([C@@H](OC(=O)c4ccccc4)[C@H]21)C3(C)C [DOCETAXEL]
- IC50 (A549 [1]): 0.85 µM
- IC50 (SK-OV-3): 0.005 µM

Structure (SMILES): CC(=O)O[C@H]1C(=O)[C@@]2(C)[C@H]([C@H](OC(=O)c3ccccc3)[C@]3(O)C[C@H](OC(=O)[C@H](O)[C@@H](NC(=O)c4ccccc4)c4ccccc4)C(C)=C1C3(C)C)[C@]1(OC(C)=O)CO[C@@H]1C[C@@H]2O [PACLITAXEL]
- IC50 (A549 [1]): 0.93 µM
- IC50 (SK-OV-3): 0.035 µM
